Results taken from ChEMBL document CHEMBL1148318, “Synthesis and antibacterial activity of a novel class of 4'-substituted 16-membered ring macrolides derived from tylosin” (2004).
≈ marks a conversion by molar mass, not a printed value.

Tests used:
Type in all cases: functional
[1] = test system: Streptococcus pneumoniae; assay: In vitro antibacterial activity against efflex resistant Streptococcus pneumoniae 7701
Outline: (§1)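 MIC determined by agar dilution per NCCLS recommendations. Strains: S. pneumoniae 49619 (erythromycin-susceptible); S. pneumoniae 700904 and S. pyogenes 2912 (erm-encoded MLSB-resistant); S. pneumoniae 7701 and S. pyogenes 1323 (mef-encoded efflux-resistant); H. influenzae 33929 (ampicillin-resistant).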

[2] = test system: Streptococcus pyogenes; assay: In vitro antibacterial activity against efflex resistant Streptococcus pyogenes 1323; outline: as §1
[3] = test system: Streptococcus pneumoniae; assay: In vitro antibacterial activity against erythromycin susceptible Streptococcus pneumoniae 49619; outline: as §1
[4] = test system: Haemophilus influenzae; assay: In vitro antibacterial activity against ampicillin resistant Haemophilus influenzae 33929; outline: as §1
[5] = test system: Streptococcus pyogenes; assay: In vitro antibacterial activity against macrolide-lincosamide-streptogramin resistant Streptococcus pyogenes 2912; outline: as §1
[6] = test system: Streptococcus pneumoniae; assay: In vitro antibacterial activity against macrolide-lincosamide-streptogramin resistant Streptococcus pneumoniae 700904; outline: as §1
[7] = test system: Staphylococcus aureus; assay: In vitro antibacterial activity against erythromycin susceptible Staphylococcus aureus 25923
Outline: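 MIC by agar dilution following NCCLS recommendations; S. aureus 25923 is an erythromycin-susceptible strain.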

Structure (SMILES)	MIC [1]	MIC [2]	MIC [3]	MIC [4]	MIC [5]	MIC [6]	MIC [7]
CC[C@H]1OC(=O)C[C@@H](O)[C@H](C)[C@@H](O[C@@H]2O[C@H](C)[C@@H](OC/C=C/c3cnc4ccccc4c3)[C@H](N(C)C)[C@H]2O)[C@@H](CC=O)C[C@@H](C)C(=O)/C=C/C(C)=C/[C@@H]1CO[C@@H]1O[C@H](C)[C@@H](O)[C@@H](OC)[C@H]1OC	0.0625 µg/mL (≈ 0.0665 µM)	0.0625 µg/mL (≈ 0.0665 µM)	0.0625 µg/mL (≈ 0.0665 µM)	4 µg/mL (≈ 4.26 µM)	8 µg/mL (≈ 8.52 µM)	1 µg/mL (≈ 1.06 µM)	0.5 µg/mL (≈ 0.532 µM)
CC[C@H]1OC(=O)C[C@@H](O)[C@H](C)[C@@H](O[C@@H]2O[C@H](C)[C@@H](O/C=C\Cc3cnc4ccccc4c3)[C@H](N(C)C)[C@H]2O)[C@@H](CC=O)C[C@@H](C)C(=O)/C=C/C(C)=C/[C@@H]1CO[C@@H]1O[C@H](C)[C@@H](O)[C@@H](OC)[C@H]1OC	0.0625 µg/mL (≈ 0.0665 µM)	0.0625 µg/mL (≈ 0.0665 µM)	0.0625 µg/mL (≈ 0.0665 µM)	4 µg/mL (≈ 4.26 µM)	16 µg/mL (≈ 17 µM)	0.5 µg/mL (≈ 0.532 µM)	0.5 µg/mL (≈ 0.532 µM)
CC[C@H]1OC(=O)C[C@@H](O)[C@H](C)[C@@H](O[C@@H]2O[C@H](C)[C@@H](OC(=O)NCCc3ccccc3)[C@H](N(C)C)[C@H]2O)[C@@H](CC=O)C[C@@H](C)C(=O)/C=C/C(C)=C/[C@@H]1CO[C@@H]1O[C@H](C)[C@@H](O)[C@@H](OC)[C@H]1OC	2 µg/mL (≈ 2.18 µM)	0.25 µg/mL (≈ 0.272 µM)	1 µg/mL (≈ 1.09 µM)	16 µg/mL (≈ 17.4 µM)	> 64 µg/mL	> 64 µg/mL	2 µg/mL (≈ 2.18 µM)
C=CCO[C@H]1[C@H](N(C)C)[C@@H](O)[C@H](O[C@H]2[C@@H](CC=O)C[C@@H](C)C(=O)/C=C/C(C)=C/[C@H](CO[C@@H]3O[C@H](C)[C@@H](O)[C@@H](OC)[C@H]3OC)[C@@H](CC)OC(=O)C[C@@H](O)[C@@H]2C)O[C@@H]1C	0.5 µg/mL (≈ 0.616 µM)	0.125 µg/mL (≈ 0.154 µM)	0.5 µg/mL (≈ 0.616 µM)	8 µg/mL (≈ 9.85 µM)	32 µg/mL (≈ 39.4 µM)	> 64 µg/mL	1 µg/mL (≈ 1.23 µM)
CC[C@H]1OC(=O)C[C@@H](O)[C@H](C)[C@@H](O[C@@H]2O[C@H](C)[C@@H](O[C@H]3C[C@@](C)(O)[C@@H](O)[C@H](C)O3)[C@H](N(C)C)[C@H]2O)[C@@H](CC=O)C[C@@H](C)C(=O)/C=C/C(C)=C/[C@@H]1CO[C@@H]1O[C@H](C)[C@@H](O)[C@@H](OC)[C@H]1OC [TYLOSIN]	0.25 µg/mL (≈ 0.273 µM)	0.25 µg/mL (≈ 0.273 µM)	0.25 µg/mL (≈ 0.273 µM)	8 µg/mL (≈ 8.73 µM)	> 64 µg/mL	64 µg/mL (≈ 69.9 µM)	2 µg/mL (≈ 2.18 µM)
CC[C@H]1OC(=O)[C@H](C)[C@@H](O[C@H]2C[C@@](C)(OC)[C@@H](O)[C@H](C)O2)[C@H](C)[C@@H](O[C@@H]2O[C@H](C)C[C@H](N(C)C)[C@H]2O)[C@](C)(O)C[C@@H](C)C(=O)[C@H](C)[C@@H](O)[C@]1(C)O [ERYTHROMYCIN]	8 µg/mL (≈ 10.9 µM)	16 µg/mL (≈ 21.8 µM)	0.06 µg/mL (≈ 0.0818 µM)	4 µg/mL (≈ 5.45 µM)	> 64 µg/mL	> 64 µg/mL	0.5 µg/mL (≈ 0.681 µM)
